What all share (format): cell-based
Experiment [1] addresses T1, Glycine receptor subunit alpha-1 (Homo sapiens, UniProt P23415).
T1 sequence (P23415 whole entry): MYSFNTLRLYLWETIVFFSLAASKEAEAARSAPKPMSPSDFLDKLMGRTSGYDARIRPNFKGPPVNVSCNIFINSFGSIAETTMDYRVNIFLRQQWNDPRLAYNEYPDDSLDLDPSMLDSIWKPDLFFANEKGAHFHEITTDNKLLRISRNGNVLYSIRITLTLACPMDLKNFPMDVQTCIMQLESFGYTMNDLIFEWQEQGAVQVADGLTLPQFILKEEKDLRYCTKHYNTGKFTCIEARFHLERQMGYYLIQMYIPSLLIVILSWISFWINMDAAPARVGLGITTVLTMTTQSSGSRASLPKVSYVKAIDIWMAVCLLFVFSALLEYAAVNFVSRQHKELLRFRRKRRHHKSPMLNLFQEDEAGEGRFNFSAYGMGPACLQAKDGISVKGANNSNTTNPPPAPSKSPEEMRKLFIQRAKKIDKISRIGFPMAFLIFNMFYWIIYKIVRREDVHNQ
Nature of the experiment: Activity at human alpha-1-beta-GlyR expressed in HEK293 cells by FMP assay. The method, boiled down: (§1)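 Stable HEK293 lines (α1: G418; α1β: G418 + hygromycin B; α2: hygromycin B) plated on poly-D-lysine 16-24 h. Loaded with FMP dye in HBSS/20 mM HEPES pH 7.4, antagonist present, 30 min at 37 °C. Fluorescence ex 530/em 560 nm read up to 1 min after glycine: 200 µM (α1, α1β) or 500 µM (α2). Duplicates, ≥3 experiments; IC50 from maximal responses.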

For experiment [2], the target named is T2, Glycine receptor subunit alpha-2 (Homo sapiens, UniProt P23416).
T2 sequence (P23416 whole entry): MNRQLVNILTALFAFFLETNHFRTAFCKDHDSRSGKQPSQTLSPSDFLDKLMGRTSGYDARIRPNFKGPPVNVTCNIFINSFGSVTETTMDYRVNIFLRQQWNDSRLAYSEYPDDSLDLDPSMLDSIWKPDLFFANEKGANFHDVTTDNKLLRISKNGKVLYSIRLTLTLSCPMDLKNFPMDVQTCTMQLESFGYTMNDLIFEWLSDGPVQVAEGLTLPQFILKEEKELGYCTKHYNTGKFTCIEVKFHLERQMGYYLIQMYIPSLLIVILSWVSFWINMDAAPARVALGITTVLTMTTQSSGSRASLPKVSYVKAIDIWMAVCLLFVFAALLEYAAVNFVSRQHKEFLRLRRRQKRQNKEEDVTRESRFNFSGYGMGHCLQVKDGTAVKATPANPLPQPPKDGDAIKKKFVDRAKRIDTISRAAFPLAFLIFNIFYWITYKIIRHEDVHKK
Nature of the experiment: Activity at human alpha-2GlyR expressed in HEK293 cells by FMP assay. The method, boiled down: as §1

Experiment [3] has as its target T1, Glycine receptor subunit alpha-1. Briefly: Activity at human alpha-1GlyR expressed in HEK293 cells by FMP assay. The method, boiled down: as §1

Structures are written as SMILES. A value given as a limit tells only on which side of the number the result lay.

Regarding `COC(=O)/C(C)=C1\CC[C@@]23C4C[C@@H](C(C)(C)C)C25C(OC(=O)[C@@H]5O)O[C@]13C(=O)O4` (some centres undefined), the IC50 in experiment [1], in experiment [2] and in experiment [3] was greater than 100 µM throughout.

Consider `C[C@@H]1C(=O)O[C@H]2[C@H](O)[C@]34[C@@H]5C(=O)O[C@@]3(O[C@@H]3OC(=O)[C@H](O)[C@@]34[C@H](C(C)(C)C)[C@@H]5Cl)[C@@]12O`, for which the IC50 in experiment [1] amounted to 3.2 µM; in experiment [2], 13 µM; in experiment [3], 7.6 µM.

For `C[C@@H]1C(=O)O[C@H]2C[C@@]34C5C[C@@H](C(C)(C)C)C3C(=O)O[C@]4(C(=O)O5)[C@]21O` (some centres undefined), the IC50 in experiment [1], in experiment [2] and in experiment [3] was greater than 100 µM each time.

Take `CO[C@H]1C(=O)O[C@H]2O[C@@]34OC(=O)[C@@H]5[C@H](O)[C@@H](C(C)(C)C)[C@@]21[C@@]53[C@@H](O)[C@@H]1OC(=O)[C@@H](C)[C@@]14O`: the half-maximal inhibitory concentration (IC50) came to 5.2 µM in experiment [1], 7.8 µM in experiment [2] and 9.8 µM in experiment [3].

Regarding `COC1C[C@]23C4C[C@@H](C(C)(C)C)C25C(OC(=O)[C@@H]5OC(C)=O)O[C@@]3(C(=O)O1)C(=O)O4` (some centres undefined), the IC50 in experiment [1], in experiment [2] and in experiment [3] was greater than 100 µM each time.

For the compound `CN[C@@H]1C2OC(=O)[C@]34OC5OC(=O)[C@H](O)C5([C@@H]1C(C)(C)C)[C@@]23[C@@H](O)[C@@H]1OC(=O)[C@@H](C)[C@@]14O` (some centres undefined), the half-inhibitory concentration (IC50) in experiment [1], in experiment [2] and in experiment [3] was greater than 100 µM in each case.

In the case of `COC1C[C@@]23C4C[C@@H](C(C)(C)C)C25C(OC(=O)[C@@H]5OC)O[C@@]3(C(=O)O1)C(=O)O4` (some centres undefined), the IC50 in experiment [1], in experiment [2] and in experiment [3] was greater than 100 µM in each case.

Turning to `C[C@@H]1C(=O)O[C@H]2[C@H](O)[C@]34C5OC(=O)[C@@]3(OC3OC(=O)[C@H](O)C34[C@H](C(C)(C)C)C5=O)[C@@]12O` (some centres undefined), the IC50 in experiment [1], in experiment [2] and in experiment [3] was greater than 100 µM each time.

On to `COC(=O)[C@H](OC)C12C(OC)O[C@@]34C(=O)OC(C[C@H]1C(C)(C)C)[C@]23C[C@@H]1OC(=O)[C@@H](C)[C@@]14O` (some centres undefined), for which the IC50 in experiment [1], in experiment [2] and in experiment [3] was greater than 100 µM each time.

Take `C[C@@H]1CO[C@H]2C[C@@]34C5C[C@@H](C(C)(C)C)C36C(OC[C@@H]6O)O[C@]4(CO5)[C@@]12O` (some centres undefined): the IC50 in experiment [1], in experiment [2] and in experiment [3] was greater than 100 µM in each case.

Consider `C[C@@H]1CO[C@H]2C[C@@]34C5C[C@@H](C(C)(C)C)C36C(OC[C@@H]6O)O[C@]4(C(=O)O5)[C@@]12O` (some centres undefined), for which the IC50 in experiment [1], in experiment [2] and in experiment [3] was greater than 100 µM each time.

Consider `COC(=O)C(C)[C@H]1CC[C@@]23C4C[C@@H](C(C)(C)C)C25C(OC(=O)[C@@H]5O)O[C@]13C(=O)O4` (some centres undefined), for which the IC50 in experiment [1], in experiment [2] and in experiment [3] was greater than 100 µM throughout.

For `CC(C)(C)[C@@H]1CC2OC(=O)C34OC5OC(=O)[C@H](O)C51[C@@]23CC1OC(=O)[C@](C)(O)[C@@]14O` (some centres undefined), the IC50 in experiment [1], in experiment [2] and in experiment [3] was greater than 100 µM each time.

On to `CC(=O)O[C@@H]1C2OC(=O)[C@]34OC5OC(=O)[C@H](O)C5([C@@H]1C(C)(C)C)[C@@]23[C@@H](O)[C@@H]1OC(=O)[C@@H](C)[C@@]14O` (some centres undefined), for which the IC50 in experiment [1], in experiment [2] and in experiment [3] was greater than 100 µM each time.

With `CCN[C@@H]1C2OC(=O)[C@]34OC5OC(=O)[C@H](O)C5([C@@H]1C(C)(C)C)[C@@]23[C@@H](O)[C@@H]1OC(=O)[C@@H](C)[C@@]14O` (some centres undefined), the IC50 in experiment [1], in experiment [2] and in experiment [3] was greater than 100 µM in each case.

For `C[C@@H]1C(=O)O[C@H]2C[C@]34C5OC(=O)[C@]3(OC(O)C4[C@H](C(C)(C)C)[C@H]5O)[C@]21O` (some centres undefined), the IC50 in experiment [1], in experiment [2] and in experiment [3] was greater than 100 µM each time.

Regarding `C[C@@H]1C(=O)O[C@H]2[C@H](O)[C@]34C5OC(=O)[C@@]3(OC3OC(=O)[C@H](O)C34[C@H](C(C)(C)C)[C@@H]5O)[C@@]12O` (some centres undefined), the IC50 in experiment [1], in experiment [2] and in experiment [3] was greater than 100 µM throughout.

In the case of `C[C@@H]1C(=O)O[C@H]2[C@H](O)[C@]34[C@@H]5C(=O)O[C@@]3(O[C@@H]3OC(=O)[C@H](O)[C@@]34[C@H](C(C)(C)C)[C@@H]5N=[N+]=[N-])[C@@]12O`, the IC50 in experiment [1] amounted to 7.4 µM; in experiment [2], 29 µM; in experiment [3], 17 µM.

As to `C[C@@H]1C(=O)O[C@H]2C[C@@]34C5C[C@@H](C(C)(C)C)C36C(=O)C(=O)OC6O[C@]4(C(=O)O5)[C@]21O` (some centres undefined), the IC50 in experiment [1], in experiment [2] and in experiment [3] was greater than 100 µM throughout.

As to `C[C@@H]1CO[C@@H]2C[C@@]34C5C[C@@H](C(C)(C)C)C36C(OC(=O)[C@@H]6O)O[C@]4(C(=O)O5)[C@@]12O` (some centres undefined), the half-inhibitory concentration (IC50) in experiment [1], in experiment [2] and in experiment [3] was greater than 100 µM each time.

Turning to `C[C@@H]1C(=O)O[C@H]2[C@H](O)[C@@]34C5OC(=O)[C@@]3(OC3OC(=O)[C@H](O)C34[C@H](C(C)(C)C)[C@H]5OS(=O)(=O)C(F)(F)F)[C@@]12O` (some centres undefined), the half-maximal inhibitory concentration (IC50) in experiment [1], in experiment [2] and in experiment [3] was greater than 100 µM each time.

On to `C[C@@H]1C(=O)O[C@H]2[C@H](O)[C@]34C5OC(=O)[C@@]3(OC3OC(=O)[C@H](O)C34[C@H](C(C)(C)C)[C@@H]5OC(=O)Cc3ccccc3)[C@@]12O` (some centres undefined), for which the IC50 in experiment [1], in experiment [2] and in experiment [3] was greater than 100 µM each time.

For `C[C@@H]1C(=O)OC2[C@@H]3OCO[C@H]4C(=O)OC5OC6(C(=O)OC7C[C@@H](C(C)(C)C)C54[C@]736)[C@]21O` (some centres undefined), the IC50 in experiment [1] worked out at 8.9 µM; in experiment [2], 12 µM; in experiment [3] it was 12 µM.

For the compound `CC(=O)O[C@H]1C(=O)OC2O[C@@]34C(=O)OC5C[C@@H](C(C)(C)C)C21[C@@]53C[C@@H]1OC(=O)[C@H](C)[C@@H]14` (some centres undefined), the IC50 in experiment [1], in experiment [2] and in experiment [3] was greater than 100 µM throughout.

On to `CC1=C2C(=C[C@]34C5OC(=O)[C@@]23OC2OC(=O)[C@H](O)C24[C@H](C(C)(C)C)[C@H]5O)OC1=O` (some centres undefined), for which the IC50 in experiment [1], in experiment [2] and in experiment [3] was greater than 100 µM each time.

`C[C@@H]1C(=O)O[C@H]2[C@H](O)[C@]34[C@@H]5C(=O)O[C@@]3(O[C@@H]3OC(=O)[C@H](O)[C@@]34[C@H](C(C)(C)C)[C@@H]5F)[C@@]12O`: the IC50 in experiment [1] stood at 3.2 µM; in experiment [2], 4.6 µM; in experiment [3], 7.3 µM.

For `CC1=C2[C@H](C[C@]34[C@H]5C[C@@H](C(C)(C)C)[C@]36[C@@H](OC(=O)[C@@H]6O)O[C@]24OC5=O)OC1=O` [3,14-DIDEHYDROGINKGOLIDE A], the values for the IC50 in experiment [1], in experiment [2] and in experiment [3] were 3.1 µM, 9.5 µM and 6.2 µM, respectively.

With `CC(=O)O[C@H]1C(=O)OC2O[C@@]34C(=O)OC5C[C@@H](C(C)(C)C)C21[C@@]53C[C@@H]1OC(=O)[C@@H](C)[C@@]14O` (some centres undefined) [10-ACETOXY-GINKGOLIDE B], the IC50 in experiment [1], in experiment [2] and in experiment [3] was greater than 100 µM throughout.

The term IC50 denotes the concentration that gives 50% inhibition.

For the origin of these results see ChEMBL document CHEMBL1142995, “Probing the pharmacophore of ginkgolides as glycine receptor antagonists” (J Med Chem, 2007).
